Bridges are numbered along the chain shown (N, C = ends). Where no end group is shown, it is not given here.
Assays:
GST-D3D4-ankyrin [1] = assay: His-tag pull-down on Co2+-NTA agarose, bound GST-D3D4-ankyrin by GST activity; type: binding, human; details: immobilized cdB3 variants, pH 8.0, n=2
Procedure, shortened: (§1)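 His6-tagged cdB3 (wild type or loop-deletion mutant) and GST-D3D4 ankyrin (wild type or charge-reversal mutant) were expressed in E. coli BL21(DE3)pLysS and purified. cdB3 was incubated at 4°C with increasing GST-ankyrin in pH 8.0 phosphate/KCl/imidazole buffer with 10% sucrose, 1 mg/ml BSA and PMSF. Complexes were captured on Co2+-NTA beads for 2 h, washed 3x and eluted with 250 mM imidazole. Equal cdB3 loading was checked by anti-cdB3 blot, and bound ankyrin was quantified by GST activity.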

AUC = target: the molecule itself; assay: AUC
GST-ankyrin = type: binding, human; details: GST-ankyrin 1 μM on glutathione-beads; cdB3 or mutant 1 μM; anti-cdB3 antibody
Procedure, shortened: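 Purified GST-ankyrin was immobilized on glutathione beads and incubated 2 h with His6-tagged wild-type or mutant cdB3 expressed in E. coli. Beads were washed 3x with binding buffer, and captured cdB3 was quantified by dot blot with a locally prepared polyclonal anti-cdB3 antibody.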

[2] = target: T1, GST-D3D4-ankyrin (GST fusion construct of the D3D4 domain of ankyrin), wild type (human, UniProt P16157 402-827); assay: pull-down
T1 sequence: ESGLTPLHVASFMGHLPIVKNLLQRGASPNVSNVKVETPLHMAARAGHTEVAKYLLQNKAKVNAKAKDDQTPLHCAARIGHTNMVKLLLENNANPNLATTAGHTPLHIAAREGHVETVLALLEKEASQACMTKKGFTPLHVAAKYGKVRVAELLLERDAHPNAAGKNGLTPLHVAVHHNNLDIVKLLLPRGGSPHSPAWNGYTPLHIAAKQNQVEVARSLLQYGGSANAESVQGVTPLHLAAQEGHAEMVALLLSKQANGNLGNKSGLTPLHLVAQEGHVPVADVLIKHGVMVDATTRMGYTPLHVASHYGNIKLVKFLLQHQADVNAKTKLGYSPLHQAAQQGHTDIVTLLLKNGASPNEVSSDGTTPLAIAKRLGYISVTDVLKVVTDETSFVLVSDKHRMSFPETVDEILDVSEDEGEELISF

[3] = tested on: glyceraldehyde-3-phosphate dehydrogenase (GAPDH); details: 2 μg/mL GAPDH, 2 min at room temperature, pH 7.0; 10 mM imidazole acetate; absorbance change at 340 nm
GST-D3D4-ankyrin [4] = type: binding, human; details: increasing concentrations of GST-D3D4-ankyrin; anti-ankyrin polyclonal antibodies
[5] = target: T1, GST-D3D4-ankyrin (GST fusion construct …); assay: pull-down; remark: listed apart in the source
cdB3 = assay: Binding of native or mutated GST-D3D4 ankyrin to His-tagged cdB3; parameters: species or system human; details: GST activity, n=2
Procedure, shortened: as §1

B1: double loop deleted (ΔL1 + ΔL2) cdB3: combination of loop 1 and loop 2 deletion mutant (protein)
chain: MEELQDDYEDMMEENLEQEEYEDPDIPESQMEEPAAHDTEATATDYHTTSHPGTHKVYVELQGGRWMEAARWVQLEENLGENGAWGRPHLSHLTFWSLLELRRVFTKGTVLLDLQETSLAGVANQLLDRFIFEDQIRPQDREELLRALLLKHSHAGELEALGGVKGGQPLLPQHSSLETQLFCEQGDGGTEGHSPSGILEKIPPDSEATLVLVGRADFLEQPVLGFVRLQEAAELEAVELPVPIRFLFVLLGPEAPHIDYTQLGRAAATLMSERVFRIDAYMAQSRGELLHSLEGFLDCSLVLPPTDAPSEQALLSLVPVQRELLRRRYQSSPAKPDSSFYKGLDLNGGPDDPLQQTGQLF
modifications: left off: His6, C-terminal, kept
Q: For B1, which “affinity for GST-ankyrin (in words)” value (GST-D3D4-ankyrin [1]) is on record?
A: no affinity could be detected

B2: cdB3 ΔL1 (cdB3 with loop 1, residues 63–73, replaced by a diglycine bridge) (domain or fragment, human)
chain: MEELQDDYEDMMEENLEQEEYEDPDIPESQMEEPAAHDTEATATDYHTTSHPGTHKVYVELQGGRWMEAARWVQLEENLGENGAWGRPHLSHLTFWSLLELRRVFTKGTVLLDLQETSLAGVANQLLDRFIFEDQIRPQDREELLRALLLKHSHAGELEALGGVKPAVLTRSGDPSQPLLPQHSSLETQLFCEQGDGGTEGHSPSGILEKIPPDSEATLVLVGRADFLEQPVLGFVRLQEAAELEAVELPVPIRFLFVLLGPEAPHIDYTQLGRAAATLMSERVFRIDAYMAQSRGELLHSLEGFLDCSLVLPPTDAPSEQALLSLVPVQRELLRRRYQSSPAKPDSSFYKGLDLNGGPDDPLQQTGQLF
Q: How did the “stoichiometry N” value (AUC) turn out when B2 was run?
A: 2

B3: cdB3 ΔL1: mutant cdB3 with loop 1 (residues 63–73) replaced by a diglycine bridge (protein)
chain: MEELQDDYEDMMEENLEQEEYEDPDIPESQMEEPAAHDTEATATDYHTTSHPGTHKVYVELQGGRWMEAARWVQLEENLGENGAWGRPHLSHLTFWSLLELRRVFTKGTVLLDLQETSLAGVANQLLDRFIFEDQIRPQDREELLRALLLKHSHAGELEALGGVKPAVLTRSGDPSQPLLPQHSSLETQLFCEQGDGGTEGHSPSGILEKIPPDSEATLVLVGRADFLEQPVLGFVRLQEAAELEAVELPVPIRFLFVLLGPEAPHIDYTQLGRAAATLMSERVFRIDAYMAQSRGELLHSLEGFLDCSLVLPPTDAPSEQALLSLVPVQRELLRRRYQSSPAKPDSSFYKGLDLNGGPDDPLQQTGQLF
modifications: left off: His6, C-terminal, kept
Q: Which “affinity for immobilized GST-ankyrin by dot blot (in words)” value (GST-ankyrin) does the source give for B3 here?
A: no affinity for ankyrin

B4: ΔL2 cdb3: mutant cdB3 with a diglycine bridge in place of loop 2 (residues 175–185) (protein)
chain: MEELQDDYEDMMEENLEQEEYEDPDIPESQMEEPAAHDTEATATDYHTTSHPGTHKVYVELQELVMDEKNQELRWMEAARWVQLEENLGENGAWGRPHLSHLTFWSLLELRRVFTKGTVLLDLQETSLAGVANQLLDRFIFEDQIRPQDREELLRALLLKHSHAGELEALGGVKGGQPLLPQHSSLETQLFCEQGDGGTEGHSPSGILEKIPPDSEATLVLVGRADFLEQPVLGFVRLQEAAELEAVELPVPIRFLFVLLGPEAPHIDYTQLGRAAATLMSERVFRIDAYMAQSRGELLHSLEGFLDCSLVLPPTDAPSEQALLSLVPVQRELLRRRYQSSPAKPDSSFYKGLDLNGGPDDPLQQTGQLF
modifications: left off: His6, C-terminal, kept
Q: For B4, which “affinity for GST-ankyrin (in words)” value (GST-D3D4-ankyrin [1]) is on record?
A: no affinity could be detected

B5: cytoplasmic domain of band 3 (cdB3), wild type, with COOH-terminal His6-tag (domain or fragment, human)
chain: MEELQDDYEDMMEENLEQEEYEDPDIPESQMEEPAAHDTEATATDYHTTSHPGTHKVYVELQELVMDEKNQELRWMEAARWVQLEENLGENGAWGRPHLSHLTFWSLLELRRVFTKGTVLLDLQETSLAGVANQLLDRFIFEDQIRPQDREELLRALLLKHSHAGELEALGGVKPAVLTRSGDPSQPLLPQHSSLETQLFCEQGDGGTEGHSPSGILEKIPPDSEATLVLVGRADFLEQPVLGFVRLQEAAELEAVELPVPIRFLFVLLGPEAPHIDYTQLGRAAATLMSERVFRIDAYMAQSRGELLHSLEGFLDCSLVLPPTDAPSEQALLSLVPVQRELLRRRYQSSPAKPDSSFYKGLDLNGGPDDPLQQTGQLF
Q: B5 was tested. Which Kd [2] did it give?
A: ~0.4 µM

B6: native cdB3: cytoplasmic domain of band 3 (protein)
chain: MEELQDDYEDMMEENLEQEEYEDPDIPESQMEEPAAHDTEATATDYHTTSHPGTHKVYVELQELVMDEKNQELRWMEAARWVQLEENLGENGAWGRPHLSHLTFWSLLELRRVFTKGTVLLDLQETSLAGVANQLLDRFIFEDQIRPQDREELLRALLLKHSHAGELEALGGVKPAVLTRSGDPSQPLLPQHSSLETQLFCEQGDGGTEGHSPSGILEKIPPDSEATLVLVGRADFLEQPVLGFVRLQEAAELEAVELPVPIRFLFVLLGPEAPHIDYTQLGRAAATLMSERVFRIDAYMAQSRGELLHSLEGFLDCSLVLPPTDAPSEQALLSLVPVQRELLRRRYQSSPAKPDSSFYKGLDLNGGPDDPLQQTGQLF
modifications: left off: His6, C-terminal, kept
Q: Which results are given for B6?
A: inhibition of GAPDH [3]: 90%; GST-ankyrin binding by dot blot (in words) (GST-D3D4-ankyrin [4]): usual prominent binding; affinity for immobilized GST-ankyrin by dot blot (in words) (GST-ankyrin): strong affinity

Q: With CELVMDEKNQELC [linear loop 1 peptide (residues 63–73 of cdB3 with a cysteine at each end, reduced)] as the molecule, how does the IC50 [5] read?
A: 55 µM

B7: mutated ankyrin: D3D4 domain of ankyrin with the four mutations N601D, K611E, E645K, and Q634E (protein)
chain: ESGLTPLHVASFMGHLPIVKNLLQRGASPNVSNVKVETPLHMAARAGHTEVAKYLLQNKAKVNAKAKDDQTPLHCAARIGHTNMVKLLLENNANPNLATTAGHTPLHIAAREGHVETVLALLEKEASQACMTKKGFTPLHVAAKYGKVRVAELLLERDAHPNAAGKNGLTPLHVAVHHNNLDIVKLLLPRGGSPHSPAWDGYTPLHIAAEQNQVEVARSLLQYGGSANAESVEGVTPLHLAAQKGHAEMVALLLSKQANGNLGNKSGLTPLHLVAQEGHVPVADVLIKHGVMVDATTRMGYTPLHVASHYGNIKLVKFLLQHQADVNAKTKLGYSPLHQAAQQGHTDIVTLLLKNGASPNEVSSDGTTPLAIAKRLGYISVTDVLKVVTDETSFVLVSDKHRMSFPETVDEILDVSEDEGEELISF
modifications: left off: GST, end not stated, kept
Q: With B7 as the molecule, how does the “affinity of mutated ankyrin for cdB3 (in words)” value (cdB3; N601D, K611E, Q634E, E645K mutant) read?
A: unable to bind cdB3

B8: Wild-type ankyrin: GST fusion construct of the D3D4 domain of ankyrin (protein)
chain: ESGLTPLHVASFMGHLPIVKNLLQRGASPNVSNVKVETPLHMAARAGHTEVAKYLLQNKAKVNAKAKDDQTPLHCAARIGHTNMVKLLLENNANPNLATTAGHTPLHIAAREGHVETVLALLEKEASQACMTKKGFTPLHVAAKYGKVRVAELLLERDAHPNAAGKNGLTPLHVAVHHNNLDIVKLLLPRGGSPHSPAWNGYTPLHIAAKQNQVEVARSLLQYGGSANAESVQGVTPLHLAAQEGHAEMVALLLSKQANGNLGNKSGLTPLHLVAQEGHVPVADVLIKHGVMVDATTRMGYTPLHVASHYGNIKLVKFLLQHQADVNAKTKLGYSPLHQAAQQGHTDIVTLLLKNGASPNEVSSDGTTPLAIAKRLGYISVTDVLKVVTDETSFVLVSDKHRMSFPETVDEILDVSEDEGEELISF
modifications: left off: GST, end not stated, kept
Q: B8 was tested. Which Kd (cdB3; read-out: apparent dissociation constant of ankyrin for cdB3) did it give?
A: ~0.4 µM

Q: With CELVMDEKNQELC (disulfide 1-13) [cyclized loop 1 peptide (residues 63–73 of cdB3 with a cysteine at each end, disulfide-bonded)] as the molecule, how does the IC50 [5] read?
A: ~15 µM
